KCNK9 inh: KCNK9 potassium channel inhibitors, primary screen, HEK293 cells, thallium flux | Potassium channel subfamily K member 9 (Homo sapiens), Q9NPC2 | FluxOR thallium flux fluorescence; hits give low values | B-score at 10 µM | 1.2% of 310,000 active;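 active = ratio B-score over 3 SD below the library mean, with starting fluorescence within 5 SD of its mean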;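 also: negative B-score means less thallium flux so channel inhibition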
KCNQ1 act: potentiators or activators of KCNQ1 channel, primary screen, cell-based, thallium flux, high-throughput. Potassium voltage-gated channel subfamily KQT member 1 (Homo sapiens), P51787. CHO-K1 KCNQ1, thallium flux FluxOR fluorescence; hits give high values. B-score at 10 µM. 0.35% of 310,000 active. AID 2648, 2010;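 active = fluorescence ratio B-score, a plate-corrected score, at least three library SD, with initial intensity B-score within 5 SD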
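assay system = CHO-K1 cells stably expressing KCNQ1 | medium = assay buffer, equal DMSO in all wells | timing = 37 °C overnight plating, 90-min dark dye load, 20-min compound pretreatment | measured by = kinetic FluxOR thallium fluorescence, 10-s 1-Hz baseline, 110-s post-stimulus read | measure = fluorescence change relative to baseline, converted to B score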
hERG rescue: hERG rescue from dofetilide block, primary screen, cell-based, CHO-hERG, FluxOR thallium flux, dofetilide IC70 | Voltage-gated inwardly rectifying potassium channel KCNH2 (Homo sapiens), Q12809 | dofetilide IC70 present | activation (rescue from dofetilide block), less the hit threshold, % at 10 µM | 0.51% of 310,000 active;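 active = activation above the mean of controls blocked by dofetilide plus 5 SD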;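 also: thallium influx through hERG after potassium depolarization seen as dye fluorescence rise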
KCNQ1 block: inhibitors of human KCNQ1 channel, primary screen, cell-based, thallium flux, high-throughput; Potassium voltage-gated channel subfamily KQT member 1 (Homo sapiens), P51787; CHO-K1 KCNQ1, FluxOR thallium flux fluorescence; hits give high values; B-score at 10 µM; 1.3% of 310,000 active; AID 2642, 2010;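 active = compounds whose thallium flux B-score, printed positive for inhibition, exceeds three library SD while starting fluorescence stays within three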;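 also: channel opened by potassium depolarization with thallium stimulus after 20 min compound exposure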
KCNK3 inh: human KCNK3 channel inhibitors, primary screen, CHO cells, FluxOR thallium flux, B-score. Potassium channel subfamily K member 3 (Homo sapiens), O14649. FluxOR fluorescence; hits give low values. B-score at 10 µM. 0.84% of 340,000 active. AID 602410, 2012;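 active = B-score under library mean minus 4 SD, starting fluorescence ratio at most library mean plus 5 SD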;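 also: more negative B-score means stronger inhibition of thallium flux through KCNK3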
KCNQ1 inh valid: KCNQ1 potassium channel inhibitors, confirmation, cell-based, Tl flux, duplicate; KCNQ1 cell line, FluxOR thallium flux fluorescence; inhibition, % at 10 µM; 93% of 1,600 active; shares compounds with KCNQ1 block;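 active = primary screen active, with duplicate mean exceeding buffer control mean plus 3 SD of buffer wells, cut at about 28% in these data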;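 also: 0% = buffer control ratio and 100% = XE991 inhibitor control ratio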
CHO Tl flux: thallium flux effects in parental CHO cells, counter-screen for KCNQ1 inhibitor project, cell-based, Tl flux; AID 588366, 2011; 21% of 1,600 active; parental CHO-K1, FluxOR thallium flux fluorescence ratio; hits give low values; zero means no signal rise above baseline; shares compounds with KCNQ1 block; fluorescence ratio (Tl flux) at 10 µM;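 active = mean of duplicate thallium-flux fluorescence ratios in parental host cells more than 5 SD below the buffer control mean, cut at about 0.38 in these data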;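 also: ratio is peak minus minimum fluorescence divided by baseline fluorescence; actives read low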
KCNQ1 ephys val: KCNQ1 channel inhibitors, confirmation, orthogonal assay, cell-based, automated electrophysiology; shares compounds with KCNQ1 block; 20% of 490 active; calls only at 10 µM; KCNQ1-CHO cells, automated patch clamp current;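 active = KCNQ1 current drop exceeding 3 SD of negative control wells, seen in both duplicate runs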;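 also: steady state current during a 2 s step from -80 to +40 mV; negative values mean current inhibition and positive values mean potentiation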
KCNQ2 spec: KCNQ2 channel inhibition, selectivity assay for KCNQ1 inhibitor project, cell-based; shares compounds with KCNQ1 block; KCNQ2 cells, FluxOR thallium flux fluorescence; inhibition, % at 10 µM; 71% of 1,600 active; AID 651746, 2012;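 active = mean percent inhibition of the KCNQ2 thallium signal more than 5 SD above the buffer-only control wells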;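 also: KCNQ2 expressed in CHO cells; 0% = buffer control wells and 100% = XE-991 inhibitor control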
KCNQ1 KCNE1 spec: KCNQ1/KCNE1 channel inhibition, selectivity assay for KCNQ1 inhibitor project, CHO-K1 cells, thallium flux, FluxOR; 77% of 1,600 active; shares compounds with KCNQ1 block; inhibition, % at 10 µM; FluxOR thallium flux fluorescence;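 active = mean percent inhibition of duplicate wells above the buffer-only control mean plus 3 SD of those controls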;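 also: 0% = buffer only wells and 100% = XE-991 inhibitor control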
Target sequence (P51787 whole entry, looked up): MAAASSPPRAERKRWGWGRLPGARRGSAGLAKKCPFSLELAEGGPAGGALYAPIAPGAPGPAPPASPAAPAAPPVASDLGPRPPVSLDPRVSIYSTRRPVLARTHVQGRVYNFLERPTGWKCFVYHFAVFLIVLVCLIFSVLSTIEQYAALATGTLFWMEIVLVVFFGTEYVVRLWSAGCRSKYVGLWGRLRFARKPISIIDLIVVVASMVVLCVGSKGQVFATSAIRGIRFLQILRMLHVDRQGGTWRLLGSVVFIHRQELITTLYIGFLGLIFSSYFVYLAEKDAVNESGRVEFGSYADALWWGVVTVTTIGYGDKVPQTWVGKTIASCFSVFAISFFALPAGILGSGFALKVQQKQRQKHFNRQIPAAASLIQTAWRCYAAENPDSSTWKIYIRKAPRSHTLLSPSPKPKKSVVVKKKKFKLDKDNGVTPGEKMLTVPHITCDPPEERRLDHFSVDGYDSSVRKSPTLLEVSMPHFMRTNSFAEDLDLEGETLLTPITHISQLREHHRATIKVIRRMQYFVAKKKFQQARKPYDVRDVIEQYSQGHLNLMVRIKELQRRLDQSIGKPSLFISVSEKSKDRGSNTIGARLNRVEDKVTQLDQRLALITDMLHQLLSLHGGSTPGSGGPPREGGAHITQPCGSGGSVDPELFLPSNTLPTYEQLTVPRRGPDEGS
KCNK9 inh conf: KCNK9 potassium channel inhibitors, confirmation, HEK293 cells, thallium flux, duplicate | 43% of 4,900 active | shares compounds with KCNK9 inh | FluxOR thallium flux fluorescence | inhibition, % at 10 µM;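 active = thallium signal inhibited by more than 5 SD of the compound-free buffer control wells, on both duplicate plates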;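 also: 0% = assay buffer control wells without compound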
Kir21 sel: mouse Kir2.1 channel inhibition, confirmation, selectivity assay for KCNK9 modulator project, cell-based, HEK293, thallium flux; 4% of 4,900 active; Kir2.1 cells, FluxOR thallium flux fluorescence; shares compounds with KCNK9 inh; inhibition, % at 10 µM;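 active = thallium signal drop more than 5 SD beyond the mean of the no-compound control wells, seen in both duplicate plates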;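 also: signal is fluorescence rise after thallium addition divided by baseline fluorescence; plate controls were assay buffer only for no effect and full block by chlorpromazine control for full effect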
KCNK9 uninduced: thallium flux in non-induced HEK293 cells, confirmation, counter-screen for KCNK9 inhibitor project, cell-based, second counter screen, non-induced KCNK9-HEK293; 40% of 4,900 active; shares compounds with KCNK9 inh; AID 492997, 2010; FluxOR thallium flux; inhibition, % at 10 µM;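 active = thallium signal drop beyond 5 SD of the untreated control mean, on both duplicate plates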;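 also: plate controls were buffer only IC0 wells for no effect and SID17386958 at its maximal inhibitory level for full effect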
KCNK3 inh conf: retest of human KCNK3 channel inhibitors, confirmation, CHO cells, FluxOR thallium flux, triplicate. shares compounds with KCNK3 inh. FluxOR fluorescence; 0% buffer, 100% carvedilol maximal block. 99% of 2,400 active. ratio percent of control, % at 10 µM;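 active = ratio percent of control, averaged over triplicates, above buffer control mean plus 5 SD, cut at about 64% in these data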;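 also: ratio is the fluorescence rise from min to max over baseline after thallium stimulus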
KCNK3 uninduced: thallium flux inhibition in non-induced cells, primary screen, counter-screen for KCNK3 inhibitor project, cell-based, non-induced KCNK3 line, FluxOR thallium, triplicate | shares compounds with KCNK3 inh | non-induced KCNK3 parental cells; hits give low values | thallium flux ratio (lower = more inhibition) at 10 µM | 40% of 2,400 active;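 active = thallium flux ratio, averaged over three wells, more than 5 SD below the buffer control mean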;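 also: host cells are CHO cells without KCNK3 induction; ratio is peak minus trough fluorescence over baseline then normalized to buffer controls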
* hit, by the source's call; i = inactive; . = no result given; + = active, no number. The list is not random: actives were taken first. Their share in the collection is about 3.1%.

SMILES	KCNK9 inh	KCNQ1 act	hERG rescue	KCNQ1 block	KCNK3 inh	KCNQ1 inh valid	CHO Tl flux	KCNQ2 spec	KCNQ1 KCNE1 spec	KCNK3 inh conf	KCNK3 uninduced	others
O=C(CNC(=O)c1ccc(Br)o1)NC1CCCCC1	i	i	-11.7	i	i	.	.	.	.	.	.
COc1ccc(NCC(=O)Nc2cccc(S(=O)(=O)N3CCCC3)c2)cc1Cl	.	.	.	.	i	.	.	.	.	.	.
c1ccc(N2CCN(c3nc(NCc4ccco4)c4ccccc4n3)CC2)cc1	i	i	-26.0	12*	-12*	144.0*	0.352*	114.3%*	192.0%*	139.7*	0.11*
CC[N+]1(C)CCC(O)(c2ccc(OC)cc2)C(C(=O)c2ccc(OC)cc2)C1 (centres undefined)	.	.	.	.	i	.	.	.	.	.	.
Cn1c(=O)c(C(=O)NCCc2ccccc2)c(O)c2ccccc21	i	i	-1.6	i	i	.	.	.	.	.	.
CCC(C)(C(=O)NC1CCCCC1)N(C(=O)CNC(C)=O)c1c(C)n(C)n(-c2ccccc2)c1=O (centres undefined)	i	i	-13.3	i	i	.	.	.	.	.	.
O=C(/C=C/c1ccccc1)NCCc1nc2ccccc2[nH]1	i	i	-8.4	i	i	.	.	.	.	.	.
O=C(Nc1cccnc1)c1cc(-c2cccc(Br)c2)nc2ccccc12	-9.21*	i	-17.8	15*	-12.1*	147.5*	0.306*	130.3%*	195.0%*	155.7*	0.105*	KCNK9 inh conf=i;Kir21 sel=i;KCNK9 uninduced=38.0%*
O=C(CSCc1ccccc1)N1CCN(c2cccc(C(F)(F)F)c2)CC1	i	i	-7.7	i	i	.	.	.	.	.	.	KCNK9 inh conf=i;Kir21 sel=i;KCNK9 uninduced=i
O=C(CSc1nc2ccccc2nc1N1CCCCC1)Nc1ccc(F)cc1	-6.86*	i	-8.8	13*	-9.77*	107.5*	0.408	96.7%*	158.5%*	137.0*	0.119*	KCNQ1 ephys val=i
Cn1c(=O)c2c(SCC(=O)Nc3ccc4c(c3)OCCO4)nc(CC(C)(C)C)nc2n(C)c1=O	i	i	-8.1	i	i	.	.	.	.	.	.	KCNK9 inh conf=i;Kir21 sel=i;KCNK9 uninduced=i
Cc1ccc(C(=O)N(CCc2ccccc2)Cc2ccccc2)cc1S(=O)(=O)N1CCOCC1	.	.	.	.	i	.	.	.	.	.	.
Cc1cc(C)cc(Oc2ncnc3c2ncn3Cc2c(Cl)cccc2Cl)c1	i	i	0.8	i	i	.	.	.	.	.	.	KCNK9 inh conf=i;Kir21 sel=i;KCNK9 uninduced=i
CC1CCN(CC(=O)n2c3c(c4ccccc42)CCCC3)CC1	i	i	-9.4	i	i	.	.	.	.	.	.	KCNK9 inh conf=i;Kir21 sel=i;KCNK9 uninduced=i
COc1ccc(CCNC(C(=O)Nc2cc(C)cc(C)c2)c2ccccc2)cc1 (centres undefined)	i	i	-15.6	12*	-14*	87.5*	0.369*	122.3%*	143.5%*	117.7*	0.139*
Cc1ccc(C(=O)O)cc1N=Cc1cc(Br)cc(Br)c1O	i	i	-21.7	i	i	.	.	.	.	.	.
CC(C)OCCCNc1nc(-c2ccccc2)nc2ccccc12	i	i	-23.8	7*	-10.2*	87.5*	0.475	116.7%*	152.0%*	122.7*	i	KCNQ1 ephys val=i
COc1ccc(NC(=O)C2CCN(S(=O)(=O)c3cccc4nonc34)CC2)c(OC)c1	i	i	-9.6	i	i	.	.	.	.	.	.
N#CC1=C(N)NC(SCc2ccc(Br)cc2)=C(C#N)C12CCCCC2	-6.84*	i	-12.8	18*	-11.7*	139.5*	0.307*	114.7%*	159.0%*	125.7*	0.129*
Cc1ccc2c(c1)N(S(=O)(=O)c1cc(-c3onc(C)c3C)ccc1C)CCO2	-7.54*	i	-9.9	7*	-10.9*	77.0*	0.351*	106.3%*	93.0%*	106.3*	i
O=C(NC1CCCC1)c1ccc2c(c1)N(Cc1ccc(F)cc1)CCS2	-13.9*	i	-12.2	9*	-9.26*	75.5*	0.394	98.0%*	90.5%*	96.3*	i	KCNK9 inh conf=74.5%*;Kir21 sel=i;KCNK9 uninduced=41.5%*
Clc1cccc(N2CCN(Cc3nnc(-c4ccccc4)o3)CC2)c1	i	i	-12.8	i	i	.	.	.	.	.	.	KCNK9 inh conf=i;Kir21 sel=i;KCNK9 uninduced=i
